Paper PMC5590686 (Drug Design, Development and Therapy, 2017)

Tests used:
P-gp = assay: Rho 123 efflux/accumulation by flow cytometry; type: cell-based, rat; conditions: puerarin 50, peoniflorin 20, menthol 25 μg/mL
[1] = test system: TJ proteins ZO-1, claudin-1, F-actin; assay: Immunofluorescence of TJ proteins in RNECs; type: cell-based, rat; conditions: 3 h; puerarin 50, peoniflorin 20, menthol 25 μg/mL
Method in brief: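 Monolayers grown on PET Transwell membranes (5×10^5 cells/cm2) were exposed to compound media for 3 h at 37°C. They were fixed in cold 4% paraformaldehyde for 30 min and blocked 1 h in goat serum. Anti-ZO-1 or anti-claudin-1 (1:100) was applied overnight at 4°C, then TRITC/FITC secondaries; F-actin was stained with phalloidin (1:150, 30 min, RT), with DAPI counterstain. Fluorescence/confocal imaging used identical settings; AOD = IntDen/Area, expressed as percentage.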

Calu-3 cells = conditions: Calu-3 monolayer, cited from earlier work
[2] = rats, cited from earlier work
[3] = Bidirectional transport of puerarin across RNEC monolayers; type: in vitro ADME; conditions: Sprague Dawley, rat
Method in brief: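 RNECs from a male Sprague Dawley rat nasal epithelium, passage 2–3, were seeded at 5×10^5 cells/cm2 on collagen-coated 0.4-μm PET Transwell membranes and grown 3 days at air interface until TEER >500 Ω·cm2. Monolayers were HBSS-washed and equilibrated 30 min at 37°C. Drug was dosed apical or basolateral with shaking at 37°C, receiver sampled 30–180 min, and quantified by C18 HPLC-UV at 250 nm. Papp = regression dQ/dt over donor C and area; ER calculated from both directions.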

Papp A→B at 180 min [3]	Papp B→A at 180 min [3]	Papp at 180 min [3]	efflux ratio at 180 min [3]	Structure (SMILES)	effect on P-gp function (Rho 123 retention) (P-gp)	immunostaining / AOD of ZO-1, claudin-1 and F-actin versus control [1]	effect of coadministration on Papp of puerarin (Calu-3 cells)	Papp of puerarin bidirectional transport (Calu-3 cells; both directions)	efflux ratio (ER) (Calu-3 cells)	ability of puerarin to target the brain via intranasal administration ([2]; intranasal versus injection and oral)	bioavailability of puerarin following intranasal administration ([2]; intranasal versus oral, plasma and brain by HPLC)
				CC1CCC(C(C)C)C(O)C1 (centres unmarked) [menthol]	inhibited the function of P-gp	weaker than that of the control group	significantly (P<0.05) improved				
				C[C@@]12C[C@@]3(O)O[C@@H](O1)[C@]1(COC(=O)c4ccccc4)[C@H]3C[C@@]12O[C@@H]1O[C@H](CO)[C@@H](O)[C@H](O)[C@H]1O [peoniflorin]	inhibited the function of P-gp		remained unaltered				
1.27 to 1.31 ×10⁻⁶ cm/s	1.35 to 1.41 ×10⁻⁶ cm/s	< 1.5 ×10⁻⁶ cm/s	< 2	O=c1c(-c2ccc(O)cc2)coc2c([C@@H]3O[C@H](CO)[C@@H](O)[C@H](O)[C@H]3O)c(O)ccc12 [puerarin, Puerarin]	inhibited the function of P-gp			< 1.5 ×10⁻⁶ cm/s	< 1.5	higher than that with injection and oral administration	significantly higher than that of oral administration
